Assay results published in ChEMBL document CHEMBL1773072, “Diosgenin, a plant-derived sapogenin, exhibits antiviral activity in vitro against hepatitis C virus” (J Nat Prod, 2011).
The source made the active and inactive calls. No cut-off for these calls is given here.

Tests used:
Hepatitis C virus [1] = assay: Antiviral activity against Hepatitis C virus infected in human Ava5 cells assessed as decreased NS3 protein level at […] after 72 hrs by Western blotting; type: functional, organism-based; conditions: Hepacivirus hominis
Method in brief: (§1)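 Ava5 subgenomic replicon cells (Huh7-derived, HCV genotype 1b NS3–NS5B, neo) are kept in DMEM/10% FBS at 37 °C, 5% CO2 and exposed to compound for 72 h. Cells are washed in PBS and lysed in Tris/NaCl/1% Triton X-100. Lysates are clarified and run on 10% SDS-PAGE, then immunoblotted with anti-NS3; β-actin is the loading control.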

Hepatitis C virus [2] = assay: Antiviral activity against Hepatitis C virus infected in human Ava5 cells assessed as decreased NS3 protein level at 5 uM after 72 hrs by Western blotting in presence of IFN-alpha; type: functional, organism-based; conditions: Hepacivirus hominis
Method in brief: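 Ava5 replicon cells given compound (5 μM) or IFN-α (5, 10, 50 IU/mL), alone and combined, for 72 h. BILN 2061 served as NS3/4A inhibitor positive control. Washed cells stored at -80 °C, then lysates Western blotted for NS3 with β-actin as internal standard.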

Hepatitis C virus [3] = assay: Antiviral activity against Hepatitis C virus infected in human Ava5 cells expressing EG(delta4AB)SEAP reporter gene assessed as decreased viral replication measured as SEAP activity by Phospha-Light assay; type: functional, organism-based, Hepacivirus hominis
Method in brief: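 Ava5-EG(Δ4AB)SEAP reporter cells seeded 6×10^3/well, after 24 h dosed with a concentration series. At 48 h medium replaced with fresh medium at same concentrations, incubated 24 h more. Secreted alkaline phosphatase in medium measured by chemiluminescent kit. EC50 from dose–response; three replicate wells, means ± SD.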

[4] = Cytotoxicity against Hepatitis C virus infected human Ava5 cells assessed as cell viability after 5 days by MTS assay; type: cell-based; conditions: ava5, 120 h
Method in brief: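 Cells seeded, incubated overnight at 37 °C, 5% CO2, then medium replaced with compound-containing medium across a concentration range for five days. Viability by MTS colorimetric read at 490 nm after 2 h reagent incubation; ethanol as solvent control. Means ± SD.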

Hepatitis C virus [5] = assay: Antiviral activity against Hepatitis C virus infected in human Ava5 cells expressing EG(delta4AB)SEAP reporter gene assessed as decreased viral RNA level after 72 hrs by RTqPCR analysis; type: functional, organism-based; conditions: Hepacivirus hominis
Method in brief: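 Ava5 cells seeded 1.5×10^5/well, incubated overnight, treated with a concentration series for 72 h. Total RNA TRIzol-extracted; HCV genotype 1b RNA quantified by SYBR Green RT-qPCR. Levels expressed relative to untreated cells (100%); triplicate, means ± SD.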

Hepatitis C virus [6] = assay: Antiviral activity against Hepatitis C virus infected in human Ava5 cells expressing EG(delta4AB)SEAP reporter gene assessed as decreased NS3 protein level after 72 hrs by Western blotting; type: functional, organism-based; conditions: Hepacivirus hominis; method in brief: as §1
Hepatitis C virus [7] = assay: Antiviral activity against Hepatitis C virus JFH-1 infected in human Huh7 cells expressing G(delta4AB)SEAP reporter gene assessed as decreased NS3 protein level at 20 uM after 8 days by Western blotting; type: functional, organism-based; conditions: Hepacivirus hominis, Huh-7
Method in brief: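 Huh7-EG(Δ4B5A)SEAP cells seeded 5×10^4/well, incubated overnight, then infected with HCV JFH-1 (genotype 2a) at MOI 0.02 for 6 h. Unbound virus removed by medium replacement, then compound at 20 μM in basal medium for 7 days. Intracellular NS3 in lysates detected by Western blot.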

[8] = target: Signal transducer and activator of transcription 3 (Homo sapiens) (UniProt P40763); assay: Inhibition of STAT3 phosphorylation at Tyr 705 in human Ava5 cells after 72 hrs by Western blotting; type: cell-based
Signal transducer and activator of transcription 3 (Homo sapiens), sequence (P40763 whole entry): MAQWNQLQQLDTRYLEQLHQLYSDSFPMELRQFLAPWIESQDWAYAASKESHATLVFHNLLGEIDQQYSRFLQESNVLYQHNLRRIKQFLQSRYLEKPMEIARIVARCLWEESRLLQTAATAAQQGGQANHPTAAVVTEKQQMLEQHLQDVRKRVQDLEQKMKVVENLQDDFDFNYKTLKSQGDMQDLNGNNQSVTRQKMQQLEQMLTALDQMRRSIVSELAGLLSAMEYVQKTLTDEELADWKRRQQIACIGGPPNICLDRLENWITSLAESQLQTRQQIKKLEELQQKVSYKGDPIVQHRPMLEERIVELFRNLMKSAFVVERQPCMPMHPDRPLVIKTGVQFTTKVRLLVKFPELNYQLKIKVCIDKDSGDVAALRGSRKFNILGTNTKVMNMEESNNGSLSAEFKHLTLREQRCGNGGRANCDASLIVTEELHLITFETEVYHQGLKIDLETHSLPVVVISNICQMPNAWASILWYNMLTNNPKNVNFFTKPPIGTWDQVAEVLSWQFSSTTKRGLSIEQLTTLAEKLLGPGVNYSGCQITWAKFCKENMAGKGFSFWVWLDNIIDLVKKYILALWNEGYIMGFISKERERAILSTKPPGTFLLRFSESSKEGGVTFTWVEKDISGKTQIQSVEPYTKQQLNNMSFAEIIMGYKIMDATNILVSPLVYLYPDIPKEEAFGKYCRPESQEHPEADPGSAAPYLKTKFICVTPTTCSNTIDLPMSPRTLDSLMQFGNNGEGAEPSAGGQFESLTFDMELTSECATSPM
Method in brief: (§2)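 Ava5 cells incubated with a concentration series for 72 h. Whole-cell extracts were Western blotted with antibodies to STAT3 phosphorylated at Tyr705 and to total STAT3, with β-actin as loading control.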

[9] = target: Signal transducer and activator of transcription 3 (Homo sapiens) (UniProt P40763); assay: Effect on STAT3 protein production in human Ava5 cells after 72 hrs by Western blotting; type: cell-based; method in brief: as §2
Huh-7 = assay: Cytotoxicity against Hepatitis C virus JFH-1 infected human HuH7 cells; type: cell-based
[10] = Cytotoxicity against Hepatitis C virus infected human Ava5 cells assessed as cell viability after 5 days by MTS assay in presence of IFN-alpha; type: cell-based; conditions: ava5, 120 h
Hepatitis C virus [11] = assay: Antiviral activity against Hepatitis C virus infected in human Ava5 cells assessed as decreased NS3 protein level at 5 uM after 72 hrs by Western blotting; type: functional, organism-based; conditions: Hepacivirus hominis; method in brief: as §1

EC50 (Hepatitis C virus [3])	inhibition [8]	Activity [9]	SMILES	Activity (Hepatitis C virus [1])	Activity (Hepatitis C virus [2])	Activity (Hepatitis C virus [3]; Hepacivirus hominis)	Activity [4]	Activity (Hepatitis C virus [5])	Activity (Hepatitis C virus [6])	Activity (Hepatitis C virus [7])	Activity (Huh-7)	Activity [10]	Activity (Hepatitis C virus [11])
–	–	–	COc1ccc2c(O[C@@H]3C[C@H]4C(=O)N[C@]5(C(=O)O)C[C@H]5/C=C\CCCCC[C@H](NC(=O)OC5CCCC5)C(=O)N4C3)cc(-c3csc(NC(C)C)n3)nc2c1	Active	–	–	–	–	–	–	–	–	–
3.8 µM	Dose-dependent effect	inactive	C[C@@H]1CC[C@@]2(OC1)O[C@H]1C[C@H]3[C@@H]4CC=C5C[C@@H](O)CC[C@]5(C)[C@H]4CC[C@]3(C)[C@H]1[C@@H]2C [DISOGENIN]	–	Active	Dose-dependent effect	Non-toxic	Dose-dependent effect	Dose-dependent effect	Active	Non-toxic	Non-toxic	Active
